Values after ≈ are worked out from the molar mass of the structure shown. Active and inactive are the calls of the source. No cut-off for these calls is given here.
Key:
[1] = Kinetic solubility of the compound in phosphate buffer at pH 6.5 by nephelometric method; type: physicochemical; conditions: read-out: Kinetic_solubility
Outline: (§1)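 DMSO stocks spiked into pH 6.5 phosphate buffer or 0.01 M HCl (approx. pH 2.0); nephelometry gave a solubility concentration range.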

[2] = Kinetic solubility of the compound in 0.01M HCl at pH 2 by nephelometric method; type: physicochemical; conditions: read-out: Kinetic_solubility; outline: as §1
[3] = Intrinsic clearance in human liver microsomes assessed per mg protein after 60 mins in presence of NADPH generating system; type: ADME, microsome; conditions: 1 h
[4] = Intrinsic clearance in mouse liver microsomes assessed per mg protein after 60 mins in presence of NADPH generating system; type: ADME, microsome; conditions: 1 h
[5] = Octanol-[…] partition coefficient, log D of the compound at pH 7.4 by RP-HPLC method
Schistosoma mansoni [6] = experiment: Antischistosomal activity against newly transformed stage of Schistosoma mansoni measured after 72 hrs by microscopic analysis; type: functional, organism-based
Outline: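 Newly transformed schistosomula were first screened at 10 µM; compounds that killed them were then run as a concentration titration to derive IC50 values.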

Schistosoma mansoni [7] = experiment: Antischistosomal activity against adult stage of Schistosoma mansoni measured after 72 hrs by microscopic analysis; type: functional, organism-based
Schistosoma mansoni [8] = experiment: Antischistosomal activity against newly transformed stage of Schistosoma mansoni assessed as parasite death at 10 uM; type: functional, organism-based
Outline: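 Newly transformed schistosomula exposed at 10 µM as a screen for killing; active compounds then titrated to give IC50.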

HFF = experiment: Cytotoxicity against HFF; type: cell-based; conditions: Homo sapiens
U2OS = experiment: Cytotoxicity against human U2OS cells; type: cell-based
HEK293 = experiment: Cytotoxicity against HEK293 cells; type: cell-based; conditions: Homo sapiens
[9] = Cytotoxicity against human HC04 cells; type: cell-based
[10] = Cmax in Swiss mouse at 100 mg/kg, po administered as single dose via gavage by LC-MS analysis; type: ADME, organism-based; design: dose 100 mg/kg, route oral; conditions: in vivo
Outline: (§2)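 Single 100 mg/kg oral dose given to non-infected male Swiss outbred mice; plasma sampled over 48 h post-dose; n=2 mice per time point, mean values. AUC taken to last measured concentration.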

[11] = Tmax in Swiss mouse at 100 mg/kg, po administered as single dose via gavage by LC-MS analysis; type: ADME, organism-based; conditions: in vivo; outline: as §2
[12] = Half-life in Swiss mouse at 100 mg/kg, po administered as single dose via gavage by LC-MS analysis; type: ADME, organism-based; conditions: in vivo; outline: as §2
[13] = AUC (0 to last) in Swiss mouse at 100 mg/kg, po administered as single dose via gavage by LC-MS analysis; type: ADME, organism-based; design: dose 100 mg/kg, time 0 - last, route oral; conditions: in vivo; outline: as §2
Schistosoma mansoni [14] = experiment: Antischistosomal activity against Schistosoma mansoni cercariae infected in NMRI mouse assessed as reduction in worm burden at 100 mg/kg, po administered as single dose via gavage measured after 21 days relative to control; type: functional; design: scale not given: the % may be the effect or the level left
Outline: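 Infected mice given a single 100 mg/kg oral dose; efficacy read as worm burden reduction (%).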

[15] = Drug uptake in Swiss mouse plasma at 100 mg/kg, po administered as single dose via gavage measured after 4 to 48 hrs by LC-MS analysis; type: ADME, organism-based; conditions: in vivo; outline: as §2
Schistosoma mansoni [16] = experiment: Antischistosomal activity against Schistosoma mansoni cercariae infected in NMRI mouse assessed as reduction in worm burden at 80 mg/kg, po administered as four consecutive dose via gavage measured after 21 days relative to control; type: functional; design: scale not given: the % may be the effect or the level left
Outline: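 Infected mice given four consecutive 80 mg/kg oral doses; efficacy read as worm burden reduction (%).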

[17] = Plasma concentration in Swiss mouse at 100 mg/kg, po administered as single dose via gavage measured up to 48 hrs by LC-MS analysis; type: ADME, organism-based; outline: as §2
Schistosoma mansoni [18] = experiment: Antischistosomal activity against Schistosoma mansoni Liberian cercariae measured after 72 hrs by microscopic analysis; type: functional, organism-based
Outline: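 Newly transformed schistosomula prepared from cercariae, first screened at 10 µM as a gate. Active compounds then went through a concentration titration to derive IC50 values.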

Schistosoma mansoni [19] = experiment: Antischistosomal activity against Schistosoma mansoni infected in NMRI mouse assessed as reduction in worm burden at 400 mg/kg, po administered as single dose measured after 14 days relative to control; type: functional; design: scale not given: the % may be the effect or the level left
[20] = Half-life in mouse at 46.3 mg/kg, po; type: ADME, organism-based; conditions: in vivo
[21] = Cmax in mouse at 46.3 mg/kg, po; type: ADME, organism-based; design: dose 46.3 mg/kg, route oral; conditions: in vivo
[22] = Drug uptake in Swiss mouse plasma at 100 mg/kg, po administered as single dose via gavage measured after 2 hrs by LC-MS analysis; type: ADME, organism-based; conditions: in vivo; outline: as §2

SMILES | solubility kinetic [1] [µg/mL] | solubility kinetic [2] [µg/mL] | CLH [3] [µL/min/mg] | CLH [4] [µL/min/mg] | chromatographic logD [5] | IC50 (Schistosoma mansoni [6]) [µM] | IC50 (Schistosoma mansoni [7]) [µM] | Activity (Schistosoma mansoni [8]) | IC50 (HFF) [µM] | IC50 (U2OS) [µM] | IC50 (HEK293) [µM] | IC50 [9] [µM] | Cmax [10] [µM] | AUC(0-t) [13] [µM·h] | Activity (Schistosoma mansoni [14]) [%] | further results
O=C(Nc1ccncc1)Nc1ccncc1 | 12.5 to 25 (≈ 58.3 to 117 µM) | > 100 | < 7 | 188 | 1.3 |  |  |  |  |  |  |  |  |  |  | 
NC(=O)c1ccc(NC(=O)Nc2ccc(F)c(C(F)(F)F)c2)cc1 | 6.3 to 12.5 (≈ 18.5 to 36.6 µM) | 6.3 to 12.5 (≈ 18.5 to 36.6 µM) | 28 | 22 | 2.7 |  |  |  |  |  |  |  |  |  |  | 
N#Cc1ccc(NC(=O)Nc2ccc(F)c(C(F)(F)F)c2)cc1 | < 1.6 | < 1.6 | < 7 | 12 | 3.8 | 1.6 | 0.94 | Active | 60 | > 100 | > 100 | > 100 | 31 | 216 | 37 | Tmax [11]: 4 h; half-life [12]: 2.7 h
O=C(Nc1ccnc(C(F)(F)F)c1)Nc1ccc(F)c(C(F)(F)F)c1 | 3.1 to 6.3 (≈ 8.44 to 17.2 µM) | 3.1 to 6.3 (≈ 8.44 to 17.2 µM) | < 7 | < 7 | 3.8 | 0.74 | 0.66 | Active | 71 | > 100 | > 100 | > 100 | 56 | 1490 | 50 | Drug uptake [15]: Active; Tmax [11]: 7.5 h; half-life [12]: 18 h; Activity (Schistosoma mansoni [16]): 53%
O=C(Nc1ccc2c(c1)OC(F)(F)O2)Nc1ccc(F)c(C(F)(F)F)c1 | < 1.6 | < 1.6 | < 7 | < 7 | 4.5 | 0.21 | 0.49 | Active | 67 | > 100 | > 100 | > 100 | 27 | 989 | 0 | concentration at 48 h [17]: > 5 µM
O=C(Nc1ccc(Cl)c(Cl)c1)Nc1ccc(Cl)c(Cl)c1 |  |  |  |  |  |  |  |  |  |  |  |  |  |  | 0 | IC50 (Schistosoma mansoni [18]): 0.8 µM; Activity (Schistosoma mansoni [19]): 53%; half-life [20]: 4.7 h; Cmax [21]: 4.4 µM
O=C(Nc1cccnc1)Nc1ccc(F)c(C(F)(F)F)c1 | 12.5 to 25 (≈ 41.8 to 83.5 µM) | 50 to 100 (≈ 167 to 334 µM) | 13 | 154 | 3 |  |  |  |  |  |  |  |  |  |  | 
O=C(Nc1ccncc1)Nc1ccc(F)c(C(F)(F)F)c1 | 6.3 to 12.5 (≈ 21.1 to 41.8 µM) | 6.3 to 12.5 (≈ 21.1 to 41.8 µM) | 12 | 37 | 3.2 | 5.6 | > 10 | Active |  |  |  |  |  |  |  | 
O=C(Nc1ccc2c(c1)OC(F)(F)O2)Nc1ccc2c(c1)OC(F)(F)O2 | < 1.6 | < 1.6 | < 7 | 12 | 4.4 | 0.26 | 0.49 | Active | 79 | > 100 | > 100 | > 100 | 25 | 679 | 0 | concentration at 48 h [17]: > 5 µM; half-life [12]: 13 h
NC(=O)c1ccccc1NC(=O)Nc1ccc(F)c(C(F)(F)F)c1 | 1.6 to 3.1 (≈ 4.69 to 9.08 µM) | 1.6 to 3.1 (≈ 4.69 to 9.08 µM) | 81 | 69 | 3.3 |  |  |  |  |  |  |  |  |  |  | 
O=C(Nc1ccnc(C(F)(F)F)c1)Nc1ccnc(C(F)(F)F)c1 | 12.5 to 25 (≈ 35.7 to 71.4 µM) | 12.5 to 25 (≈ 35.7 to 71.4 µM) | < 7 | < 7 | 3 | 2.4 | 0.88 | Active | > 100 | > 100 | > 100 | > 100 | 40 | 953 | 20 | Drug uptake [15]: Active; Tmax [11]: 4 h; half-life [12]: 10 h
O=C(Nc1cccc(C(=O)O)c1)Nc1ccc(F)c(C(F)(F)F)c1 | 12.5 to 25 (≈ 36.5 to 73 µM) | 1.6 to 3.1 (≈ 4.67 to 9.06 µM) | < 7 | < 7 | 1.6 |  |  |  |  |  |  |  |  |  |  | 
O=C(Nc1ccc(F)c(C(F)(F)F)c1)Nc1ccccn1 | < 1.6 | 1.6 to 3.1 (≈ 5.35 to 10.4 µM) | 188 | 705 | 3.7 |  |  |  |  |  |  |  |  |  |  | 
O=C(Nc1ccnc(C(F)(F)F)c1)Nc1ccc2c(c1)OC(F)(F)O2 | 3.1 to 6.3 (≈ 8.58 to 17.4 µM) | 3.1 to 6.3 (≈ 8.58 to 17.4 µM) | < 7 | 16 | 3.7 | 1.3 | 0.75 | Active | 80 | > 100 | > 100 | > 100 | 55 | 2270 | 2.1 | concentration at 48 h [17]: > 5 µM
O=C(Nc1ccc(C(=O)O)cc1)Nc1ccc(F)c(C(F)(F)F)c1 | 12.5 to 25 (≈ 36.5 to 73 µM) | < 1.6 | < 7 | < 7 | 1.5 |  |  |  |  |  |  |  |  |  |  | 
O=C(Nc1ccc(F)c(C(F)(F)F)c1)Nc1cnccn1 | < 1.6 | 1.6 to 3.1 (≈ 5.33 to 10.3 µM) | 210 | 160 | 3 |  |  |  |  |  |  |  |  |  |  | 
O=C(Nc1ccc(F)c(C(F)(F)F)c1)Nc1ccc(F)c(C(F)(F)F)c1 |  | < 1.6 | 10 | 7 | 4.5 | 0.15 | 0.19 | Active | 57 | > 100 | > 100 | > 100 | 31 | 394 | 40 | Drug uptake [22]: Active; concentration at 48 h [17]: > 1 µM; Tmax [11]: 4 h; half-life [12]: 11 h
Cc1cc(NC(=O)Nc2ccc(F)c(C(F)(F)F)c2)on1 | 6.3 to 12.5 (≈ 20.8 to 41.2 µM) | 12.5 to 25 (≈ 41.2 to 82.4 µM) | 73 | 108 | 3.2 |  |  |  |  |  |  |  |  |  |  | 
O=C(Nc1cnccn1)Nc1cnccn1 | 6.3 to 12.5 (≈ 29.1 to 57.8 µM) | 6.3 to 12.5 (≈ 29.1 to 57.8 µM) | 18 | 157 | 0.8 |  |  |  |  |  |  |  |  |  |  | 
CC(=O)c1ccc(NC(=O)Nc2ccc(F)c(C(F)(F)F)c2)cc1 | < 1.6 | < 1.6 | 16 | 14 | 3.6 |  |  |  |  |  |  |  |  |  |  | 
N#Cc1ccc(NC(=O)Nc2ccnc(C(F)(F)F)c2)cc1 | 1.6 to 3.1 (≈ 5.22 to 10.1 µM) | 1.6 to 3.1 (≈ 5.22 to 10.1 µM) | < 7 | < 7 | 3 | 1.9 | 3.3 | Active | > 100 | > 100 | > 100 | > 100 | 20 | 175 | 1.6 | Tmax [11]: 2 h; half-life [12]: 2.3 h
